Source: PMC9520214 (Heliyon, 2022)
Several values for one entry are separate records, joined by “and”; a condition that tells them apart may be missing. Equal entries are not always repeated. Where two headings read alike, the source gives them in different places.

Experiments:
Type in all cases: biochemical
[1] = target: hCA II (Homo sapiens, UniProt P00918); assay: hCA II esterase activity inhibition assay
How it was run: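 hCA II purified from expired human erythrocytes by Sepharose-4B-L-tyrosine-sulfanilamide affinity chromatography; purity checked by SDS-PAGE; protein quantified against a bovine serum albumin standard. Esterase activity followed spectrophotometrically as p-nitrophenylacetate hydrolysis to p-nitrophenolate, absorbance change at 348 nm over 3 min at 25 °C. Inhibitor and substrate concentrations varied; IC50 and Ki derived, inhibition type from Lineweaver-Burk plots.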

[2] = target: AChE (Electrophorus electricus, UniProt O42275); assay: biochemical
AChE, sequence (O42275 24-633): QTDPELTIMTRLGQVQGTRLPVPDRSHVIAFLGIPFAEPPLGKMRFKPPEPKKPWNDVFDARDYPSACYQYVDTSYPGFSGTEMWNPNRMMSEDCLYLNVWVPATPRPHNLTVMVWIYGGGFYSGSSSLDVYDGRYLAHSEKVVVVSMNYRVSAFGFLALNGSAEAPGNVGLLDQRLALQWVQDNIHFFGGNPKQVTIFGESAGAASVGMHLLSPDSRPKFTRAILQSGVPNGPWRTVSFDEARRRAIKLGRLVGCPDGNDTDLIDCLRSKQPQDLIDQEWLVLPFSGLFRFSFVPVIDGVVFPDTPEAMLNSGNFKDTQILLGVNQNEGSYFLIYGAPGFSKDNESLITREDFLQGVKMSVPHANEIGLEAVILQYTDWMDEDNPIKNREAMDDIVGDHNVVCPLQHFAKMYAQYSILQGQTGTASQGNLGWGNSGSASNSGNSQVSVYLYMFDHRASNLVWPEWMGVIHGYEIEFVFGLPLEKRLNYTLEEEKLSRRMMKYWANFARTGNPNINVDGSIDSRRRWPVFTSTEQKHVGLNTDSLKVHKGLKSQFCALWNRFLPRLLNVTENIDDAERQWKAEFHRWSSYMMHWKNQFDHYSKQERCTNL

[3] = target: hCA I (Homo sapiens, UniProt P00915); assay: hCA I esterase activity inhibition assay; conditions: for fold increase of hCA I inhibition relative to complex 2: ratio of Ki values, versus complex 2
hCA I, sequence (P00915 whole entry): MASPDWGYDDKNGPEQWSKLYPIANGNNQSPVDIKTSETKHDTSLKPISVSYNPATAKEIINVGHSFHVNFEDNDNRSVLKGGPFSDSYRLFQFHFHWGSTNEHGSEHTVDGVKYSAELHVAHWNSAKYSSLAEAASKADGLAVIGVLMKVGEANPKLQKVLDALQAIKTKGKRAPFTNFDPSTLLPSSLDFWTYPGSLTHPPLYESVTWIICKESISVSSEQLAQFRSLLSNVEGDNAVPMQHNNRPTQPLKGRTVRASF

[4] = read-out: Ki hCA II, Lineweaver-Burk, hCA II from human erythrocytes
[5] = read-out: Ki hCA I, Lineweaver-Burk, hCA I from human erythrocytes

| Compound | Ki [1, 4] | fold increase of hCA I inhibition relative to complex 2 [3] [fold] | Ki [3, 5] [nM] | further results |
| --- | --- | --- | --- | --- |
| c1ccc(Cn2c[n+](Cc3ccccc3)c3ccccc32)cc1 [Compound 1, 1,3-dibenzylbenzimidazolium chloride] | – | – | – | IC50 [1]: 69.3 nM; Ki [1]: 49.3 ± 6.5 nM; IC50 [2]: 86.6 nM; Ki [2]: 64 nM and 64.1 nM; IC50 [3]: 116 nM; Ki [3]: 68.5 ± 11.5 nM |
| dibromo[1,3-dibenzylbenzimidazol-2-ylidene]-2-aminopyridinepalladium(II) [Complex 4] | 19.7 ± 1.9 nM | 2.83 | 18.1 ± 3 | – |
| dibromo[1,3-dibenzylbenzimidazol-2-ylidene]-3-chloropyridinepalladium(II) [Complex 3] | 7.7 ± 0.6 nM | 2.83 | 10 ± 1.4 | – |
| dibromo[1,3-dibenzylbenzimidazol-2-ylidene]morpholinepalladium(II) [Complex 6] | 12 nM and 12.1 nM | – | 16.9 ± 0.3 | – |
| dibromo[1,3-dibenzylbenzimidazol-2-ylidene]pyridinepalladium(II) [Complex 2] | 8.3 ± 1.8 nM | – | 28.4 ± 1.2 | fold more effective AChE inhibition than donepezil [2]: 1.49 fold; fold more effective AChE inhibition than tacrine [2]: 1.76 fold |
| dibromo[1,3-dibenzylbenzimidazol-2-ylidene]triphenylphosphine palladium(II) [Complex 5] | 15 nM and 15.3 nM | – | 40.3 ± 2 | Ki ([2]; read-out: Ki AChE, Lineweaver-Burk, AChE from Electrophorus electricus): 23.1 ± 2.6 nM |
